In one assay the test system is SW480. Kind of assay: Cytotoxicity against human SW480 cells assessed as cell viability after 48 hrs by MTS assay. It is filed as functional, cell-based. The conditions noted are these: SW480, 48 h. The method in brief: (§1)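 Adherent cells grown in DMEM or RPMI1640 with 10% FBS at 37 °C in 5% CO2, seeded in 96-well plates, and left to adhere 12 h. Compounds were added at 0.0625, 0.32, 1.6, 8 and 40 μM for 48 h, in triplicate, with cisplatin and paclitaxel as positive controls. MTS (5 mg/mL) was added for 4 h at 37 °C, cells lysed in 10% SDS, and OD read at 595 nm.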
A general note: Tetrazolium dyes change colour on reduction, which living cells bring about.

Another assay concerns HL-60. Kind of assay: Cytotoxicity against human HL60 cells assessed as cell viability after 48 hrs by MTS assay. It is filed as functional, cell-based. To be noted: HL-60, 48 h. The method in brief:
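HL-60 suspension cells grown in DMEM or RPMI1640 with 10% FBS at 37 °C in 5% CO2, seeded at 1 × 10^5 cells/mL just before dosing. Exposure was 48 h, in triplicate, at 0.0625–40 μM (five concentrations), with cisplatin and paclitaxel controls. MTS (5 mg/mL) was added for 4 h at 37 °C, followed by 10% SDS lysis and OD at 595 nm.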

A further assay deals with A549. Description: Cytotoxicity against human A549 cells assessed as cell viability after 48 hrs by MTS assay. It is filed as functional, cell-based. The conditions noted are these: A549, 48 h. The method in brief: as §1
A short description of assay [1]: Cytotoxicity against human BEAS2B cells assessed as cell viability after 48 hrs by MTS assay. It is filed as cell-based. The conditions noted are these: BEAS-2B. The method in brief: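 Noncancerous human bronchial epithelial BEAS-2B cells grown in DMEM or RPMI1640 with 10% FBS at 37 °C in 5% CO2, seeded in 96-well plates and allowed 12 h to adhere before compound addition. Viability was read after adding MTS (5 mg/mL) for 4 h at 37 °C, lysing in 10% SDS, and measuring formazan OD at 595 nm.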

The next assay has as its system SMMC-7721. Description: Cytotoxicity against human SMMC7721 cells assessed as cell viability after 48 hrs by MTS assay. It is filed as functional, cell-based. The conditions noted are these: SMMC-7721, 48 h. In a few lines: as §1
The next assay concerns MCF7. Kind of assay: Cytotoxicity against human MCF7 cells assessed as cell viability after 48 hrs by MTS assay. It is filed as functional, cell-based. The conditions noted are these: MCF7, 48 h. The method in brief:
as §1

Ten molecules from ChEMBL document CHEMBL3585348, “Armochaetoglobins A-J: Cytochalasan Alkaloids from Chaetomium globosum TW1-1, a Fungus Derived from the Terrestrial Arthropod Armadillidium vulgare” (J Nat Prod, 2015) can be followed below.

Structures are written as SMILES. Bounds are passed on as bounds.

With `C/C(=C\C(C)C/C=C/[C@H]1[C@@H]2O[C@]2(C)[C@@H](C)[C@H]2[C@H](Cc3c[nH]c4ccccc34)NC(=O)[C@]21C(=O)CCCO)CO` (stereo not given in full), the IC50 (commonly the midpoint of a concentration-inhibition curve) is more than 40 µM with SW480; 16.5 µM with HL-60; 30.9 µM with A549; 23.1 µM in assay [1]; 19.4 µM in the assay on SMMC-7721; more than 40 µM in the assay with MCF7.
With `C/C(C=O)=C\C(C)C/C=C/[C@H]1[C@@H]2O[C@]2(C)[C@@H](C)[C@H]2[C@H](Cc3c[nH]c4ccccc34)NC(=O)[C@]21C(=O)CCCO` (stereo not given in full), the IC50 in the assay with SW480 is more than 40 µM; in the assay on HL-60 it was 11.9 µM; with A549, 16.3 µM; in assay [1], 15.5 µM; with SMMC-7721 it was 10.6 µM; in the assay on MCF7, more than 40 µM.
As to `C/C(C=O)=C\C(C)C/C=C/[C@H]1[C@@H]2O[C@]2(C)[C@@H](C)[C@H]2[C@H](Cc3c[nH]c4ccccc34)NC(=O)[C@]21C(=O)CCC(=O)O` (stereo not given in full), the IC50 in the assay with SW480 is more than 40 µM; in the assay on HL-60, more than 40 µM; in the assay on A549, more than 40 µM; in assay [1], more than 40 µM; in the assay on SMMC-7721, 25 µM; in the assay with MCF7, more than 40 µM.
Consider `COC(=O)CCC(=O)[C@@]12C(=O)N[C@@H](Cc3c[nH]c4ccccc34)[C@@H]1[C@H](C)[C@@]1(C)O[C@H]1[C@@H]2/C=C/CC(C)/C=C(\C)C=O` (stereo not given in full), for which the IC50 came out at 38.2 µM in the assay on SW480; 14 µM in the assay with HL-60; 19.8 µM in the assay on A549; 5.68 µM in assay [1]; 10.8 µM in the assay on SMMC-7721; 22.7 µM in the assay with MCF7.
As for `C/C1=C\[C@@H](C)C/C=C/[C@H]2C=C(CO)[C@@H](C)[C@H]3[C@H](Cc4c[nH]c5ccccc45)NC(=O)[C@]32C(=O)CCC(=O)C1`, the concentration for half-maximal inhibition (IC50) (in the assay on SW480; in the assay with HL-60; in the assay with A549; in assay [1]; in the assay on SMMC-7721; in the assay on MCF7) was more than 40 µM each time.
In the case of `CC1=C[C@@H]2/C=C/C[C@H](C)/C=C(\C)C(=O)[C@@H](O)CCC(=O)[C@]23C(=O)N[C@@H](Cc2c[nH]c4ccccc24)[C@@H]3[C@@H]1C`, the IC50 was determined as 20.6 µM in the assay with SW480; 12.6 µM with HL-60; 14.3 µM in the assay on A549; 16 µM in assay [1]; 13.8 µM in the assay with SMMC-7721; 14.8 µM in the assay on MCF7.
For the molecule `C/C1=C\[C@@H](C)C/C=C/[C@H]2C=C(CO)[C@@H](C)[C@H]3[C@H](Cc4c[nH]c5ccccc45)NC(=O)[C@]32C(=O)/C=C/C(=O)[C@@H]1O`, the IC50 worked out at 3.9 µM with SW480; 3.31 µM in the assay with HL-60; 8.01 µM in the assay with A549; 3.34 µM in assay [1]; 9.83 µM in the assay on SMMC-7721; 4.06 µM in the assay with MCF7.
Consider `CC1=C[C@@H]2/C=C/C[C@H](C)/C=C(\C)[C@@H](O)[C@@H](O)CCC(=O)[C@]23C(=O)N[C@@H](Cc2c[nH]c4ccccc24)[C@@H]3[C@@H]1C`, for which the concentration for half-maximal inhibition (IC50) (in the assay on SW480; with HL-60; in the assay with A549; in assay [1]; in the assay on SMMC-7721; in the assay on MCF7) was more than 40 µM throughout.
With `C/C1=C\[C@@H](C)C/C=C/[C@H]2[C@H](O)[C@@]3(C)O[C@@]4(Cc5c[nH]c6ccccc56)NC(=O)[C@]2(C(=O)CCC(=O)C1=O)[C@H]4[C@@H]3C`, the IC50 came out at 35.3 µM in the assay on SW480; 18.2 µM with HL-60; 17.7 µM in the assay on A549; 16.6 µM in assay [1]; 17.4 µM with SMMC-7721; 19.1 µM in the assay with MCF7.
Regarding `CC(=O)O[C@H]1C(=O)[C@@]2(C)[C@H]([C@H](OC(=O)c3ccccc3)[C@]3(O)C[C@H](OC(=O)[C@H](O)[C@@H](NC(=O)c4ccccc4)c4ccccc4)C(C)=C1C3(C)C)[C@]1(OC(C)=O)CO[C@@H]1C[C@@H]2O` [PACLITAXEL], the concentration for half-maximal inhibition (IC50) with SW480 was less than 0.008 µM; in the assay with HL-60, less than 0.008 µM; in the assay with A549 it was less than 0.008 µM; in assay [1], 0.58 µM; with SMMC-7721, less than 0.008 µM; in the assay on MCF7, less than 0.008 µM.
